# Measured values reported in ChEMBL document CHEMBL1629694, “Inhibition of dengue virus RNA synthesis by an adenosine nucleoside” (Antimicrob Agents Chemother, 2010).
# The source made the active and inactive calls. The rule behind the calls is not given here.
# Tests used:
# [1] = Cytotoxicity against human A549 cells assessed as intracellular ATP level by Celltiter-Glo luminescent assay; assay type: cell-based
# dengue virus type 2 [2] = assay: Antiviral activity against at 0.3 MOI Dengue virus 2 infected in human A549 cells assessed as level of E protein after 48 hrs by ELISA; assay type: functional, organism-based; conditions: A549, 48 h
# In short: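 CFI assay: A549 cells (2 × 10^4/well) seeded and infected the next day with DENV-2 at MOI 0.3 for 1 h, compound added to the inoculum. Medium then replaced with fresh medium containing compound. Cells methanol-fixed on day 2 p.i. E protein detected by ELISA (mAb 4G2, HRP anti-mouse IgG). EC50 from nonlinear regression.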
# Blood [3] = assay: Drug uptake in rat blood assessed as mono-derivatives of compound level at 25 mg/kg, po by […]; assay type: ADME, organism-based; parameters: dose 25 mg/kg, route oral; conditions: in vivo
# In short: (§1)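 Male Han-Wistar rats given 14C-labeled compound (label at adenine C-2) as a single intravenous 5 mg/kg or oral 25 mg/kg dose. Plasma and blood pellets sampled over time; pellets first taken up in 2 volumes of pH 2.5 ammonium formate/0.1% formic acid. Extraction in ice-cold acetonitrile (3:1). Metabolites profiled by HPLC with off-line radioactivity detection and identified by MS.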
# dengue virus type 2 [4] = assay: Antiviral activity against at 1 MOI of Dengue virus 2 infected in hamster BHK21 cells assessed as decrease in viral RNA synthesis at 3 uM after 24 hrs post-transfection by luciferase reporter gene assay; assay type: functional, organism-based; conditions: BHK-21, 1 M
# In short: (§2)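 DENV-2 luciferase replicon RNA (10 μg) electroporated into 8 × 10^6 BHK-21 cells, then seeded at 3.2 × 10^5/well. Cells incubated immediately with 1 or 3 μM compound, with 0.9% DMSO (final) as control. Luciferase measured at 2–4 h (translation of input RNA) and at 24 and 35 h p.t. (RNA synthesis).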
# dengue virus type 2 [5] = assay: Antiviral activity against at 1 MOI of Dengue virus 2 infected in hamster BHK21 cells assessed as decrease in viral NS3 protein expression at 3 uM after 35 hrs post-transfection by […]; assay type: functional, organism-based; conditions: BHK-21, 1 M
# In short: (§3)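 Replicon-electroporated BHK-21 cells treated immediately with 1 or 3 μM compound, with 0.9% DMSO control. Cells lysed at 24 and 35 h p.t. NS3 detected by Western blot with in-house rabbit anti-NS3 (1:5,000). γ-Tubulin (1:1,000) served as reference, with HRP secondary antibodies (1:8,000).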
# dengue virus type 2 [6] = assay: Antiviral activity against at 1 MOI of Dengue virus 2 infected in hamster BHK21 cells assessed as decrease in viral NS3 protein expression at 3 uM after 24 hrs post-transfection by […]; assay type: functional, organism-based; conditions: BHK-21, 1 M; in short: as §3
# dengue virus type 2 [7] = assay: Antiviral activity against Dengue virus 2 infected in human HEK293 cells assessed as level of viral titer after 48 hrs by luciferase reporter gene assay in presence of siRNA targeting deoxycytidine kinase; assay type: functional, organism-based
# dengue virus type 2 [8] = assay: Antiviral activity against at 1 MOI of Dengue virus 2 infected in hamster BHK21 cells assessed as decrease in viral NS3 protein expression at 1 uM after 35 hrs post-transfection by […]; assay type: functional, organism-based; conditions: BHK-21, 1 M; in short: as §3
# dengue virus type 2 [9] = assay: Antiviral activity against at 1 MOI of Dengue virus 2 infected in hamster BHK21 cells assessed as viral titer after 48 hrs postinfection by plaque assay; assay type: functional, organism-based; conditions: BHK-21, 1 M
# [10] = Cytotoxicity against hamster BHK21 cells assessed as intracellular ATP level upto 100 uM by Celltiter-Glo luminescent assay; assay type: cell-based, Mesocricetus auratus; conditions: bhk-21
# In short: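 CC50 estimated from intracellular ATP by CellTiter-Glo luminescence. BHK-21 cells were tested up to 100 μM.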
# dengue virus type 2 [11] = assay: Antiviral activity against Dengue virus 2 TSVO1 infected in alpha/beta interferon and INFgamma receptor deficient AG129 mouse assessed as decrease in viral load treated 12 hrs postinfection measured after 3 days of infection […]; assay type: functional, organism-based
# dengue virus type 2 [12] = assay: Antiviral activity against at 1 MOI of Dengue virus 2 infected in hamster BHK21 cells assessed as decrease in viral RNA synthesis at 1 uM after 35 hrs post-transfection by luciferase reporter gene assay; assay type: functional, organism-based; conditions: BHK-21, 1 M; in short: as §2
# dengue virus type 2 [13] = assay: Antiviral activity against at 0.3 MOI of Dengue virus 2 infected in hamster BHK21 cells assessed as reduction in viral titer after 48 hrs postinfection; assay type: functional, organism-based
# In short: (§4)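 BHK-21 cells infected with DENV-2 at MOI 0.3 and treated immediately with graded compound concentrations. Viral titers in culture fluid determined at 48 h p.i.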
# dengue virus type 2 [14] = assay: Antiviral activity against at 1 MOI of Dengue virus 2 infected in hamster BHK21 cells assessed as decrease in viral RNA synthesis at 1 uM after 24 hrs post-transfection by luciferase reporter gene assay; assay type: functional, organism-based; conditions: BHK-21, 1 M; in short: as §2
# dengue virus type 2 [15] = assay: Antiviral activity against 3x10^7 PFU Dengue virus 2 D2S10 infected in alpha/beta interferon and INFgamma receptor deficient AG129 mouse assessed as protection against lethal virus challenge at 75 mg/kg, po treated 12 hrs postinfection by HPLC; assay type: functional, organism-based; parameters: dose 75 mg/kg
# In short: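 AG129 mice infected intravenously with 3 × 10^7 PFU of mouse-adapted DENV-2 strain D2S10. A single 75 mg/kg dose given at 12 h postinfection. Read-out was survival after the lethal challenge.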
# dengue virus type 2 [16] = assay: Antiviral activity against at 1 MOI of Dengue virus 2 infected in hamster BHK21 cells assessed as decrease in viral RNA synthesis at 3 uM after 2 to 4 hrs post-transfection by luciferase reporter gene assay; assay type: functional, organism-based; conditions: BHK-21, 1 M; in short: as §2
# dengue virus type 2 [17] = assay: Antiviral activity against Dengue virus 2 TSVO1 infected in alpha/beta interferon and INFgamma receptor deficient AG129 mouse assessed as decrease in viral load at 300 mg/kg, po 12 hrs postinfection […]; assay type: functional, organism-based; parameters: dose 300 mg/kg
# dengue virus type 2 [18] = assay: Antiviral activity against at 1 MOI of Dengue virus 2 infected in hamster BHK21 cells assessed as decrease in viral NS3 protein expression at 1 uM after 24 hrs post-transfection by […]; assay type: functional, organism-based; conditions: BHK-21, 1 M; in short: as §3
# dengue virus type 2 [19] = assay: Antiviral activity against Dengue virus 2 infected in human HEK293 cells assessed as level of viral titer after 48 hrs by luciferase reporter gene assay in presence of siRNA targeting adenosine kinase; assay type: functional, organism-based; conditions: HEK293, 48 h
# Blood [20] = assay: Drug uptake in rat blood assessed as di-derivatives of compound level at 25 mg/kg, po by […]; assay type: ADME, organism-based; parameters: dose 25 mg/kg, route oral; conditions: in vivo; in short: as §1
# dengue virus type 2 [21] = assay: Selectivity ratio of EC50 for Dengue virus 2 infected in human HEK293 cells in presence of siRNA targeting adenosine kinase to EC50 for Dengue virus 2 infected in human HEK293 cells in absence of siRNA targeting adenosine kinase; assay type: functional
# In short: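 siRNA pools (10 pmol, four siRNAs against adenosine kinase or deoxycytidine kinase) reverse-transfected with RNAiMax into HEK-293 cells carrying a DENV-2 luciferase replicon (2 × 10^4/well). After 24 h at 37°C, graded compound concentrations were added. Renilla luciferase was read 3 days later. EC50s were compared with and without siRNA.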
# dengue virus type 2 [22] = assay: Antiviral activity against at 1 MOI of Dengue virus 2 infected in hamster BHK21 cells assessed as decrease in viral RNA synthesis at 1 uM after 2 to 4 hrs post-transfection by luciferase reporter gene assay; assay type: functional, organism-based; conditions: BHK-21, 1 M; in short: as §2
# dengue virus type 2 [23] = assay: Antiviral activity against at 0.3 MOI of Dengue virus 2 infected in hamster BHK21 cells assessed as reduction in viral titer at 6 uM after 48 hrs postinfection; assay type: functional, organism-based; conditions: BHK-21, 0.3 M; in short: as §4
# dengue virus type 2 [24] = assay: Antiviral activity against Dengue virus 2 infected in human A549 cells assessed as level of E protein production up to 20 uM by ELISA in presence of 0.2 uM adenosine kinase inhibitor iodotubercidin; assay type: functional, organism-based
# In short: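 CFI assay in A549 cells with iodotubercidin at 0.2 μM and test compound up to 20 μM. Cells infected with DENV-2 at MOI 0.3 for 1 h with compound in the inoculum, then refed with compound-containing medium. Methanol fixation on day 2 p.i. E protein read by 4G2/HRP ELISA.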
# dengue virus type 2 [25] = assay: Antiviral activity against at 1 MOI of Dengue virus 2 infected in hamster BHK21 cells assessed as decrease in viral RNA synthesis at 3 uM after 35 hrs post-transfection by luciferase reporter gene assay; assay type: functional, organism-based; conditions: BHK-21, 1 M; in short: as §2
# dengue virus type 2 [26] = assay: Antiviral activity against Dengue virus 2 TSVO1 infected in alpha/beta interferon and INFgamma receptor deficient AG129 mouse assessed as […] at 150 mg/kg, po 12 hrs postinfection measured after 3 days of infection […]; assay type: functional, organism-based; parameters: dose 150 mg/kg
# Plasma = assay: Drug uptake in rat plasma at 25 mg/kg, po by […]; assay type: ADME, organism-based; parameters: dose 25 mg/kg, route oral; conditions: in vivo; in short: as §1
# Blood [27] = assay: Drug uptake in rat blood assessed as tri-derivatives of compound level at 25 mg/kg, po by […]; assay type: ADME, organism-based; parameters: dose 25 mg/kg, route oral; conditions: in vivo; in short: as §1
compound,measurement,setting,value
C[C@@]1(O)[C@H](O)[C@@H](CO)O[C@H]1n1cnc2c(N)ncnc21,CC50,[1],> 50 µM
same,EC50,dengue virus type 2 [2],1120 nM
C#C[C@@]1(O)[C@H](O)[C@@H](CO)O[C@H]1n1ccc(N)nc1=O [2'-ETHYNYL-D-CYTIDINE],CC50,[1],> 100 µM
same,EC50,dengue virus type 2 [2],> 100000 nM
CC[C@@]1(O)[C@H](O)[C@@H](CO)O[C@H]1n1cnc2c(N)ncnc21,CC50,[1],> 100 µM
same,EC50,dengue virus type 2 [2],> 100000 nM
C#C[C@@]1(O)[C@H](O)[C@@H](CO)O[C@H]1n1cnc2c(N)ncnc21,CC50,[1],40 µM
same,EC50,dengue virus type 2 [2],1410 nM
CC#C[C@@]1(O)[C@H](O)[C@@H](CO)O[C@H]1n1cnc2c(N)ncnc21,CC50,[1],> 100 µM
same,EC50,dengue virus type 2 [2],> 100000 nM
C#C[C@@]1(O)[C@H](O)[C@@H](CO)O[C@H]1n1cc(C(N)=O)c2c(N)ncnc21,CC50,[1],62 µM
same,EC50,dengue virus type 2 [2],2000 nM
C#C[C@@]1(O)[C@H](O)[C@@H](CO)O[C@H]1n1ccc2c(N)ncnc21,Drug uptake,Blood [3],Active
same,Activity,dengue virus type 2 [4],Active
same,Activity,dengue virus type 2 [5],Active
same,Activity,dengue virus type 2 [6],Active
same,Activity,dengue virus type 2 [7],Active
same,Activity,dengue virus type 2 [8],Active
same,Activity,dengue virus type 2 [9],Active
same,Activity,[10],Non-toxic
same,Activity,dengue virus type 2 [11],Active
same,Activity,dengue virus type 2 [12],Active
same,Activity,"dengue virus type 2 [13]; BHK-21, 0.3 M",Dose-dependent effect
same,EC50,"dengue virus type 2 [13]; BHK-21, 48 h",700 nM
same,CC50,[1],> 100 µM
same,Activity,dengue virus type 2 [14],Active
same,Activity,dengue virus type 2 [15],Active
same,Activity,dengue virus type 2 [16],inactive
same,Activity,dengue virus type 2 [17],inactive
same,Activity,dengue virus type 2 [18],Active
same,EC50,dengue virus type 2 [19],9.2 µM
same,Drug uptake,Blood [20],Active
same,EC50,dengue virus type 2 [2],700 nM
same,Selectivity ratio,dengue virus type 2 [21],11
same,Activity,dengue virus type 2 [22],inactive
same,Activity,dengue virus type 2 [23],Active
same,Activity,dengue virus type 2 [24],inactive
same,Activity,dengue virus type 2 [25],Active
same,Activity,dengue virus type 2 [26],inactive
same,Drug uptake,Plasma,Active
same,Drug uptake,Blood [27],Active
C#C[C@@]1(O)[C@H](O)[C@@H](CO)O[C@H]1n1cc(F)c2c(N)ncnc21,CC50,[1],44 µM
same,EC50,dengue virus type 2 [2],420 nM
C#C[C@@]1(O)[C@H](O)[C@@H](CO)O[C@H]1n1cnc2c(=O)[nH]c(N)nc21,CC50,[1],> 100 µM
same,EC50,dengue virus type 2 [2],> 100000 nM
C=C[C@@]1(O)[C@H](O)[C@@H](CO)O[C@H]1n1cnc2c(N)ncnc21,CC50,[1],> 59 µM
same,EC50,dengue virus type 2 [2],> 50000 nM
C#C[C@@]1(O)[C@H](O)[C@@H](CO)O[C@H]1n1cc(C#N)c2c(N)ncnc21,CC50,[1],> 100 µM
same,EC50,dengue virus type 2 [2],3100 nM
